Compound activity: PubChem, several laboratories
Shown are actives, neighbours in structure and some others; about 1.4% of the full set was active somewhere.
IDE cell activ – activators of human insulin-degrading enzyme in cells; P14735; HEK cells, FAbeta-B cleavage, fluorescence polarization; 0% vehicle, 100% cell-free pure enzyme wells; activation, % at 5.96 µM; hit rate 0.073% among 340,000; AID 493087;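 active = activation above the mean of all tested compounds plus 3 SD, set per screening campaign, cut at about 17% in these data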
TPT1 inh – inhibitors of Candida albicans tRNA 2'-phosphotransferase TPT1 | recombinant caTPT1, FP RNA substrate dephosphorylation | inhibition, % at 5 µM | hit rate 0.81% among 300,000;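 active = inhibition above the mean of all tested compounds plus 3 SD, set per screening campaign, cut at about 24% in these data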
HNF4A DNA FP – change in binding of human HNF4 alpha to DNA. P41235. HNF4a-FITC DNA binding, fluorescence polarization, 1 h. activity change, % at 10 µM. hit rate 0.3% among 360,000; in the data active = activity change above about 30%, passing the limit was not always enough
CSN deneddyl inh – CSN deneddylation inhibition; Q92905; Purified CSN, SCF-Nedd8-OG deneddylation, fluorescence polarization; inhibition, % at 12.5 µM; hit rate 0.38% among 360,000;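 active = pattern-corrected inhibition above about 35%, with an unprinted fluorescence ratio check between 0.5 and 1.5, limit read from the data, passing the limit was not always enough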
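Material: human Csn5 produced in HEK293T cells; Input: enzyme 0.24 nM; Reagent: SCFSkp2-Nedd8OG substrate at 10 nM final; Dosing: 12.5 µM compound; Incubation: 90 min reaction at room temperature; Detection: fluorescence polarization of the substrate; Evaluation: % inhibition of substrate cleavage by Csn5; Control set: substrate-only high control, full reaction low control.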
IDE inh – cellular human IDE inhibition. P14735. HEK cells, FAbetaB cleavage, fluorescence polarization. inhibition, % at 5.59 µM. hit rate 0.41% among 320,000. AID 434962;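 active = percent inhibition above the average of all tested compounds plus 3 SD, set per screening campaign, cut at about 16% in these data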;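 note: IDE supplied by intact live HEK cells; FP after avidin binding of uncleaved biotin substrate so inhibition keeps polarization high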
caTPT1 confirm – confirmation of Candida albicans TPT1 inhibitors | recombinant caTPT1, fluorescence polarization, RNase T1 coupled | inhibition, % at 5 µM | hit rate 74% among 2,400 | shares compounds with TPT1 inh | AID 2149;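 active = inhibition above the primary screen limit, the mean inhibition of all tested compounds plus 3 SD, cut at about 25% in these data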
RNase T1 inh – RNase T1 inhibition in TPT1 counter-screen | shares compounds with TPT1 inh | RNase T1 cleavage, fluorescence polarization, 1536-well | inhibition, % at 5 µM | hit rate 83% among 2,400 | AID 2153;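 active = inhibition above the solvent-only control well mean plus 3 SD, limit set per screening run, cut at about 23% in these data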;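 note: inhibitors block cleavage so intact labeled substrate keeps polarization high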
IDE cell inh cf – confirmation of human insulin-degrading enzyme inhibitors in cells. shares compounds with IDE inh. HEK cells, FAbetaB cleavage, fluorescence polarization. inhibition, % at 5.59 µM. hit rate 51% among 1,200. AID 435028;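 active = mean inhibition across triplicate wells above the cutoff set by the earlier primary insulin-degrading enzyme screen, cut at about 16% in these data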
HEK cytotox – HEK cell cytotoxicity, counter-screen for IDE inhibitors | hit rate 28% among 1,200 | inhibition, % at 5.59 µM | HEK293 cytotoxicity, ATP luminescence | shares compounds with IDE inh; in the data active = inhibition above about 22%
CSN deneddyl val – validation of inhibitors of human CSN-mediated cullin deneddylation; hit rate 62% among 540; Csn5 deneddylation of SCF-Nedd8OG, fluorescence polarization, 90 min; shares compounds with CSN deneddyl inh; inhibition, % at 16.6 µM; AID 720654; in the data active = inhibition above about 50%
MMP-2 counter – blocks human MMP-2 in a CSN deneddylation counter-screen; shares compounds with CSN deneddyl inh; recombinant MMP-2, FRET substrate fluorescence, 60 min; inhibition, % at 16.6 µM; hit rate 33% among 540; AID 720655;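 active = corrected plate-normalized z-score of 5 or more, or -5 or less, or inhibition of 15% or more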
Thrombin counter – blocks bovine thrombin in a CSN deneddylation counter-screen; shares compounds with CSN deneddyl inh; bovine thrombin cleavage of Ub4-pepOG, fluorescence polarization; inhibition, % at 16.6 µM; hit rate 49% among 540; AID 720656;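 active = inhibition at or above a set limit, with a fluorescence interference ratio between 0.5 and a set maximum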
Target sequence (P00735 whole entry, looked up): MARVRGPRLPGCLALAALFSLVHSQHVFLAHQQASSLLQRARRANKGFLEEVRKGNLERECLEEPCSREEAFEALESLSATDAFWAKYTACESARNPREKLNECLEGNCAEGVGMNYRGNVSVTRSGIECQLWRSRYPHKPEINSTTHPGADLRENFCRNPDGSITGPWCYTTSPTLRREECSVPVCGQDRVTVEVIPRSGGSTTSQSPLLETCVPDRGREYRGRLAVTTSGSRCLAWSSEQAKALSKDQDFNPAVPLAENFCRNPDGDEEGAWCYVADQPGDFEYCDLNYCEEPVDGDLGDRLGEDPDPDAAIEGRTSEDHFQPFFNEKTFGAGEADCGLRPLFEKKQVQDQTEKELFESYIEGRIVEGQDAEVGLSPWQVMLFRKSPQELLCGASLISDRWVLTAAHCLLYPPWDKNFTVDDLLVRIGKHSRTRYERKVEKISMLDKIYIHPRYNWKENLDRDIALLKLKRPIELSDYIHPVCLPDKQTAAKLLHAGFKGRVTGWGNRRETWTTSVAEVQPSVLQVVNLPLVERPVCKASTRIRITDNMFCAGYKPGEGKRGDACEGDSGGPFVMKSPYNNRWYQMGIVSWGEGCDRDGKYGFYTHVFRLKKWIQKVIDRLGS
HNF4a DNA conf – change in binding of human HNF4 alpha to DNA, retest; shares compounds with HNF4A DNA FP; HNF4A-FITC DNA binding, fluorescence polarization, 1 h; activity change, % at 12.5 µM; hit rate 99% among 210; AID 1224897; call rule not given here
Each line names hits and unclear results; the compound was inactive in the other large screens (follow-up assays come after a bar, where shown).

CCOC(=O)C1=C(C)N=c2s/c(=C/c3ccc(OCC(=O)O)c(OC)c3)c(=O)n2C1c1ccc(Cl)cc1 (stereo not drawn)	TPT1 inh 42, CSN deneddyl inh 40 | caTPT1 confirm 60 | RNase T1 inh 72 | CSN deneddyl val 85 | MMP-2 counter inactive | Thrombin counter inactive
COc1ccc2c(/C=N/Nc3ccc(C(=O)O)cc3)c[nH]c2c1	TPT1 inh 56, HNF4A DNA FP 52 | caTPT1 confirm 39 | RNase T1 inh 50 | HNF4a DNA conf 35
Cc1nc(-n2[nH]c3c(c2=O)CCCC3)[nH]c(=O)c1Cc1ccccc1	TPT1 inh 122, HNF4A DNA FP 44, CSN deneddyl inh 52 | caTPT1 confirm 65 | RNase T1 inh 77 | CSN deneddyl val 80 | MMP-2 counter inactive | Thrombin counter 49
O=S(=O)(NCCc1ccccc1)c1cccs1	none
CCOC(=O)C1=CCC(c2cccc(C)c2)N(S(=O)(=O)c2ccc(C)cc2)C1 (stereo not drawn)	none (no result: IDE cell activ, TPT1 inh, IDE inh)
Cc1nc(NC(=O)c2cccnc2Cl)sc1C	none
COc1cc(/C=C(\C#N)C(=O)c2ccc(O)c(O)c2)cc(I)c1O	TPT1 inh 129, CSN deneddyl inh active | caTPT1 confirm 180 | RNase T1 inh 161 | CSN deneddyl val inactive | MMP-2 counter -106 | Thrombin counter inactive
CC[C@H](C)Cc1cn([C@@H](CCCCNC(=O)OC(C)(C)C)C(=O)NCCCCCCCCCCC(=O)N2CCN(C(=O)OC(C)(C)C)CC2)nn1	none
CCC(=O)N1CCC1(C)C(=O)Nc1ccc(Cl)c(Cl)c1 (stereo not drawn)	none (no result: IDE cell activ, TPT1 inh, IDE inh)
N#Cc1c(N)n(CCOC(=O)c2cccc(Br)c2)c2nc3ccccc3nc12	none
CCN1/C(=C/c2ccc3cc(C)ccc3[n+]2CC)Sc2ccccc21	TPT1 inh 84, HNF4A DNA FP 119, CSN deneddyl inh 72, IDE inh 91 | caTPT1 confirm 97 | RNase T1 inh 103 | IDE cell inh cf 136 | HEK cytotox 113 | CSN deneddyl val 66 | MMP-2 counter -23 | Thrombin counter inactive
CC1Nc2ccc(C(=O)NC3CCCCC3)cc2NC1=O (stereo not drawn)	TPT1 inh 34, HNF4A DNA FP 61, CSN deneddyl inh 57 | caTPT1 confirm 39 | RNase T1 inh 48 | HNF4a DNA conf 49
Cc1cc(/C=C2\SC(=S)NC2=O)c(C)n1-c1cccc(O)c1	TPT1 inh 90, HNF4A DNA FP 97, CSN deneddyl inh 66 | caTPT1 confirm 85 | RNase T1 inh 98 | CSN deneddyl val inactive | MMP-2 counter 19 | Thrombin counter 66
Cc1ccc2nc(/C(C#N)=C/c3ccc(O)c(O)c3)[nH]c2c1	TPT1 inh 56, CSN deneddyl inh 59, IDE inh 84 | caTPT1 confirm 77 | RNase T1 inh 84 | IDE cell inh cf 111 | HEK cytotox inactive | CSN deneddyl val 50 | MMP-2 counter inactive | Thrombin counter 62
C=CCN1C(=O)/C(=C/c2ccc(O)cc2)S/C1=N/c1nccs1	TPT1 inh 73, HNF4A DNA FP 45, CSN deneddyl inh 44, IDE inh 119 | caTPT1 confirm 93 | RNase T1 inh 92 | IDE cell inh cf 94 | HEK cytotox inactive | HNF4a DNA conf 69
Cc1cc2oc3ccc(NCCCn4ccnc4)cc3c(=O)c2cc1C	TPT1 inh 55, HNF4A DNA FP 73, CSN deneddyl inh 48 | caTPT1 confirm 64 | RNase T1 inh 73 | CSN deneddyl val 137 | MMP-2 counter 61 | Thrombin counter 30
COc1ccc(S(=O)(=O)NCc2ccncc2)cc1OC	none
CCOC(=O)CN1C(=O)S/C(=C/C=C/c2ccc(N(C)C)cc2)C1=O	TPT1 inh 87, HNF4A DNA FP 46, CSN deneddyl inh 40 | caTPT1 confirm 87 | RNase T1 inh 88 | CSN deneddyl val 62 | MMP-2 counter -44 | Thrombin counter 66
Cc1ccc(/C=C/C(=O)c2ccccc2O)cc1	none
CC(=O)Nc1ccc(C=NNc2ccc([N+](=O)[O-])cc2S(=O)(=O)Nc2ccccc2C(=O)O)cc1	none (no result: TPT1 inh)
CC(C)(C)C(=O)OCc1nc(-c2ccc(F)cc2)cs1	none
CN(C)c1ccc(/C=C/C(=O)c2ccccc2O)cc1	TPT1 inh 68, CSN deneddyl inh 70 | caTPT1 confirm 55 | RNase T1 inh 64 | CSN deneddyl val 92 | MMP-2 counter inactive | Thrombin counter 65
CC(NC(=O)C1CCN(C(=O)Nc2ccccc2)CC1)c1ccc(Cl)cc1 (stereo not drawn)	none (no result: TPT1 inh)
Cc1cc(=O)oc2cc(NC(=O)c3cccc(S(C)(=O)=O)c3)ccc12	none
COc1ccccc1N1C(=O)S/C(=C\c2ccc(C)s2)C1=O	TPT1 inh 34, HNF4A DNA FP 43 | caTPT1 confirm 38 | RNase T1 inh 53 | HNF4a DNA conf 76
COc1ccc(NC(=O)CN(C)C(=O)CSc2nc3ccccc3s2)cc1	TPT1 inh 36, HNF4A DNA FP 43 | caTPT1 confirm 36 | RNase T1 inh 45 | HNF4a DNA conf 46
CCCCn1nnnc1C(c1cc2ccccc2o1)N1CCN(c2cc(C)nc3ccccc23)CC1 (stereo not drawn)	none (no result: IDE cell activ, TPT1 inh, IDE inh)
